From ChEMBL document CHEMBL1132551, “Selective inhibitors of glial GABA uptake: synthesis, absolute stereochemistry, and pharmacology of the enantiomers of 3-hydroxy-4-amino-4,5,6,7-tetrahydro-1,2-benzisoxazole (exo-THPO) and analogues” (J Med Chem, 1999)

Key:
Mus musculus [1] = organism: Mus musculus; experiment: Effect on glial GABA(1 uM) uptake was measured using astrocytes cultured from cerebral cortices of new born mice.; format: functional, organism-based
Mus musculus [2] = organism: Mus musculus; experiment: Effect on neuronal GABA(1 uM) uptake was measured using neurons cultured from cerebral cortices of 15-day-old mouse embryos.; format: functional, organism-based
Rattus norvegicus = organism: Rattus norvegicus; experiment: Inhibition of GABA uptake into crude synaptosomes prepared from adult rat brain; format: functional
Procedure, shortened: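 Crude synaptosomes from adult rat brain were preincubated with inhibitor for 10 min at 20 °C. Uptake was then run at 0.05 μM GABA.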

[3] = The apparent partition coefficient(D) in n-octanol-0.05 M phosphate buffer (pH 7.4) at 21 degree celsius.; format: physicochemical
Procedure, shortened: (§1)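 Organic and aqueous phases were mutually saturated at 21 °C. Compound was dissolved in the aqueous buffer at (2–3) × 10^-5 M and shaken 10–15 min to equilibrium. Phases were separated by centrifugation for 3–5 min. Aqueous concentration before and after distribution was measured by HPLC, and D was reported as log D.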

[4] = Hydrolysis was studied in 0.02 M phosphate buffer containing 80% human plasma (pH 7.4) at 37 degree celsius; stable; format: ADME, cell-free
Procedure, shortened: (§2)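 Initial compound concentration was (2–3) × 10^-5 M, held at 37 °C. Samples taken over time were deproteinized with EtOH and centrifuged 3–5 min. Supernatant was analyzed by RP-HPLC at 220 nm; half-life was derived from residual compound over time.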

[5] = Hydrolysis was studied in 0.02 M aqueous phosphate buffer (pH 7.4) at 37 degree celsius; stable; format: ADME
Procedure, shortened: (§3)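 Prodrug stock in MeCN–H2O was added to prewarmed buffer, giving (2–3) × 10^-5 M final. Tubes were held at 37 ± 0.2 °C and sampled over time for RP-HPLC at 220 nm, quantified by peak area against standards. Pseudo-first-order rate constants came from slopes of log residual prodrug versus time, expressed as t1/2.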

[6] = The apparent partition coefficient(D) in cyclohexane-0.05 M phosphate buffer (pH 7.4) at 21 degree celsius.; format: physicochemical; procedure, shortened: as §1
[7] = Hydrolysis was studied in 0.02 M phosphate buffer containing 80% human plasma (pH 7.4) at 37 degree celsius.; format: ADME, cell-free; procedure, shortened: as §2
[8] = Hydrolysis was studied in 0.02 M aqueous phosphate buffer (pH 7.4) at 37 degree celsius.; format: ADME; procedure, shortened: as §3

Structure (SMILES) | IC50 (Mus musculus [1]) | IC50 (Rattus norvegicus) | IC50 (Mus musculus [2]) | also measured
Oc1noc2c1C(N1CCCC1)CCC2 (stereo not drawn) | > 500 µM | 201 µM | > 1000 µM | –
NC1CCCc2snc(O)c21 (stereo not drawn) | > 500 µM | 290 µM | > 1000 µM | –
CN(C)C1CCCc2onc(O)c21 (stereo not drawn) | > 500 µM | 291 µM | > 1000 µM | –
CN[C@H]1CCCc2onc(O)c21 | – | > 300 µM | – | –
N[C@H]1CCCc2onc(O)c21 | – | > 300 µM | – | –
CNC1CCCc2on(COC(=O)C(C)(C)C)c(=O)c21 (stereo not drawn) | – | – | – | logD [6]: -1.4; logD [3]: 0.05; half-life [7]: 0.117 h; half-life [8]: 267 h
Oc1noc2c1CNCC2 | 268 µM | 162 µM | 530 µM | –
CNC1CCCc2snc(O)c21 (stereo not drawn) | > 500 µM | 242 µM | > 1000 µM | –
CNC1CCCc2onc(OCOC(=O)C(C)(C)C)c21 (stereo not drawn) | – | – | – | logD [6]: -0.17; logD [3]: 0.65; half-life [7]: 0.25 h; half-life [8]: 75 h

The next lines start with results.

IC50 (Mus musculus [1]) | IC50 (Rattus norvegicus) | Structure (SMILES) | IC50 (Mus musculus [2]) | also measured
> 500 µM | 173 µM | OCCNC1CCCc2onc(O)c21 (stereo not drawn) | > 1000 µM | –
28 µM | 63 µM | CNC1CCCc2onc(O)c21 (stereo not drawn) | 423 µM | logD [3]: -2.3; T1/2 [4]: stable; T1/2 [5]: stable
281 µM | 118 µM | N[C@@H]1CCCc2onc(O)c21 | 681 µM | –
16 µM | 5 µM | O=C(O)[C@@H]1CCCNC1 [(R)-NIPECOTIC ACID] | 12 µM | –
278 µM | 105 µM | CCNC1CCCc2onc(O)c21 (stereo not drawn) | 391 µM | –
> 500 µM | 98 µM | C=CCNC1CCCc2onc(O)c21 (stereo not drawn) | > 1000 µM | –
208 µM | 181 µM | NC1CCCc2onc(O)c21 (stereo not drawn) | 883 µM | –
29 µM | 12 µM | O=C(O)C1=CCCNC1 [GUVACINE] | 32 µM | –
> 500 µM | 125 µM | CC(=O)OCCNC1CCCc2onc(O)c21 (stereo not drawn) | > 1000 µM | –
60 µM | 39 µM | CN[C@@H]1CCCc2onc(O)c21 | 510 µM | –
